Consider ten molecules from PMC2933382 (Biochemistry, 2010).

Where two headings read alike, the source gives them in different places. Some results are limits rather than exact numbers.

The target in data set [1] is T1, AeSCP-2 (Aedes aegypti, UniProt Q86PR3).
T1 sequence (Q86PR3 1-110): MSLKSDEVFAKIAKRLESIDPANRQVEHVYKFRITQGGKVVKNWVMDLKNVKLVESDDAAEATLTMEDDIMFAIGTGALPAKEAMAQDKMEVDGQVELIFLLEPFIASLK
Kind of data set: Initial ligand competition assay. The data set is classed as binding. The following applies: Fig. 1; NBD-cholesterol 1.25 µM, competitive ligand 0.005 to 5 µM.

The target of a further data set is AeSCP-2 F32A mutant (Aedes aegypti, UniProt Q86PR3, F32A). Kind of data set: NBD-cholesterol binding to recombinant AeSCP-2 mutant.
In data set [2] the target is T2, AeSCP-2 W44E mutant (Aedes aegypti, UniProt Q86PR3, W44E). Described as above.
Data set [3] concerns the target T3, AeSCP-2 F9W/W44F mutant (Aedes aegypti, UniProt Q86PR3, F9W/W44F). Described as above.
Data set [4] addresses T4, AeSCP-2 F105W mutant (Aedes aegypti, UniProt Q86PR3, F105W). The data set is described as above. To be noted: 0.5 µM NBD-cholesterol, protein 0.01 to 10 µM, mean (standard deviation).
The target of data set [5] is T5, AeSCP-2 F32W mutant (Aedes aegypti, UniProt Q86PR3, F32W). Described as above. To be noted: 0.5 µM NBD-cholesterol, protein 0.01 to 10 µM, mean (standard deviation).
In data set [6] the target is T6, AeSCP-2 Y30A mutant (Aedes aegypti, UniProt Q86PR3, Y30A). The description is as above.
In the next data set the target is AeSCP-2 F105A mutant (Aedes aegypti, UniProt Q86PR3, F105A). The data set is described as above.
The target of data set [7] is T7, AeSCP-2 M90L mutant (Aedes aegypti, UniProt Q86PR3, M90L). Described as above.
The target in the next data set is T8, AeSCP-2 wild-type (Aedes aegypti, UniProt Q86PR3).
T8 sequence (Q86PR3 1-110): T1 sequence (Q86PR3 1-110)
The data set is described as follows: NBD-cholesterol binding to recombinant AeSCP-2. The following applies: wt; 0.5 µM NBD-cholesterol, protein 0.01 to 10 µM; mean (standard deviation).

Data set [8] deals with T1, AeSCP-2. To be noted: read-out: IC50 (suppression of NBD-cholesterol binding); cited from earlier work.
Data set [9] relates to wild type AeSCP-2 denatured in 6.5 M guanidine hydrochloride. The data set is described as follows: Intrinsic tryptophan fluorescence, denatured protein negative control. Type of data set: binding, Aedes aegypti. To be noted: Fig. 6B. The essentials: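 Negative control: recombinant AeSCP-2 denatured in 6.5 M guanidine-HCl in 50 mM Tris-HCl, pH 7.4, scanned with and without inhibitor. Excitation at 280 nm; emission read 320–390 nm. Buffer and inhibitor-alone spectra were subtracted to give difference spectra.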

Data set [10] has as its target T7, AeSCP-2 M90L mutant. Type of data set: binding. To be noted: Fig. 6D.
Data set [11] concerns the target T9, wild type AeSCP-2 (Aedes aegypti, UniProt Q86PR3).
T9 sequence (Q86PR3 1-110): T1 sequence (Q86PR3 1-110)
Type of data set: binding. The following applies: 50 µM SCPI; wild type AeSCP-2 at 10 µM; Fig. 6A. In short, it runs like this:
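Intrinsic Trp (single residue, W44) fluorescence of purified recombinant native AeSCP-2, with and without SCP-2 inhibitor. Run in 100 µL of 50 mM Tris-HCl, pH 8.0, at 25 °C. Excitation at 280 nm; emission scanned 320–390 nm. Difference spectra were made by subtracting buffer and inhibitor-alone spectra.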

Data set [12] addresses T3, AeSCP-2 F9W/W44F mutant. The data set is classed as binding. To be noted: Fig. 6C.
For a further data set, the system named is Aag-2 cells. The data set is classed as cell-based, Aedes aegypti. The following applies: for Incorporation of [3H]cholesterol: Fig. 4; for Incorporation of [3H]palmitic acid: Fig. 5.
In data set [13] the target is T5, AeSCP-2 F32W mutant. Kind of data set: Ligand competition assay with NBD-cholesterol. The data set is classed as binding.
A further data set addresses recombinant AeSCP-2. The following applies: radiolabelled cholesterol; cited from earlier work.
Data set [14] deals with T6, AeSCP-2 Y30A mutant. Kind of data set: Ligand competition assay with NBD-cholesterol. Type of data set: binding.
For another data set, the target named is AeSCP-2 W44A mutant (Aedes aegypti, UniProt Q86PR3, W44A). Kind of data set: Ligand competition assay with NBD-cholesterol. The data set is classed as binding.
The conditions of data set [15]: within the lipid bilayer; cited from earlier work.
For data set [16], the target named is T4, AeSCP-2 F105W mutant. Kind of data set: Ligand competition assay with NBD-cholesterol. Type of data set: binding.
The target of data set [17] is T9, wild type AeSCP-2. The data set is described as follows: Ligand competition assay with NBD-cholesterol. Type of data set: binding.
Data set [18] concerns the target T2, AeSCP-2 W44E mutant. The data set is described as follows: Ligand competition assay with NBD-cholesterol. The data set is classed as binding.
Data set [19] has as its target T7, AeSCP-2 M90L mutant. The data set is described as follows: Ligand competition assay with NBD-cholesterol. Type of data set: binding.

For `CC(C)CCC[C@@H](C)[C@H]1CC[C@H]2C3=CC=C4C[C@@H](O)CC[C@]4(C)[C@H]3CC[C@]12C` [7-dehydrocholesterol], at AeSCP-2 [1], the “Competition with NBD-cholesterol for binding to AeSCP-2” value (shortened to “Competition with NBD-cholesterol”) was “did not appear to compete”.
With `C[C@H](CNc1ccc([N+](=O)[O-])c2nonc12)[C@H]1CC[C@H]2[C@@H]3CC=C4C[C@@H](O)CC[C@]4(C)[C@H]3CC[C@]12C` [NBD-cholesterol, 22-(N-(7-nitrobenz-2-oxa-1,3-diazol-4-yl)amino)-23,24-bisnor-5-cholen-3β-o], the “Fold of Kd change” value at AeSCP-2 F32A mutant (F32A vs. wt) came out at 18.71; on AeSCP-2 W44E mutant [2] (W44E vs. wt), 12.35; on AeSCP-2 F9W/W44F mutant [3] (F9W/W44F vs. wt), 2.68; at AeSCP-2 Y30A mutant [6] (Y30A vs. wt) it was 0.73; on AeSCP-2 F105A mutant (F105A vs. wt), 3.38; at AeSCP-2 M90L mutant [7] (M90L vs. wt), 8.09. The Kd at AeSCP-2 F32A mutant (F32A, 0.5 µM NBD-cholesterol, protein 0.01 to 10 µM, mean (standard deviation)) was found to be 6.36 µM; on AeSCP-2 W44E mutant [2] (W44E, 0.5 µM NBD-cholesterol, protein 0.01 to 10 µM, mean (standard deviation)) it was 4.2 µM; at AeSCP-2 F9W/W44F mutant [3] (F9W/W44F, 0.5 µM NBD-cholesterol, protein 0.01 to 10 µM, mean (standard deviation)), 0.91 µM; at AeSCP-2 F105W mutant [4], 1.32 µM; at AeSCP-2 F32W mutant [5], 4.94 µM; on AeSCP-2 Y30A mutant [6] (Y30A, 0.5 µM NBD-cholesterol, protein 0.01 to 10 µM, mean (standard deviation)), 0.25 µM. Further, the Kd stood at 1.15 µM at AeSCP-2 F105A mutant (F105A, 0.5 µM NBD-cholesterol, protein 0.01 to 10 µM, mean (standard deviation)); 2.75 µM on AeSCP-2 M90L mutant [7] (M90L, 0.5 µM NBD-cholesterol, protein 0.01 to 10 µM, mean (standard deviation)); 0.34 µM on AeSCP-2 wild-type.
`Br.CC(=O)Nc1ccc(Nc2nc(-c3ccc(Cl)c(Cl)c3)cs2)cc1` [SCPI-1, N-4-{[4-(3,4-dichlorophenyl)-1,3-thiazol-2-yl]amino}phenyl)aetamide hydrobromide]: the half-maximal inhibitory concentration (IC50) on AeSCP-2 [8] was under 0.4 µM.
Consider `Br.CC(=O)Nc1ccc(Nc2nc(-c3ccc(Cl)c(Cl)c3)cs2)cc1` [SCPI-1], for which, in data set [9], the “Quenching of tryptophan intrinsic fluorescence, denatured protein” value is given as “no significant quenching”. In addition, the “Effect on tryptophan intrinsic fluorescence” value on AeSCP-2 M90L mutant [10] and at AeSCP-2 F9W/W44F mutant [12] was “still quenched” in each case. For the same molecule, at wild type AeSCP-2 [11], the “Effect on tryptophan intrinsic fluorescence signal” value is given as “significant decrease”.
As to `COc1cccc(-n2sc3c(c2=S)-c2cc(Cl)ccc2NC3(C)C)c1` [SCPI-2, 8-chloro-2-(3-methoxyphenyl)-4,4-dimethyl-4,5-dihydroisothiazol[5,4-c]quinoline-1(2H)-thione], the “Quenching of tryptophan intrinsic fluorescence, denatured protein” value in [9] is given as “no significant quenching”. Moreover, the IC50 on AeSCP-2 [8] is under 0.4 µM. Further, the “Effect on tryptophan intrinsic fluorescence” value on AeSCP-2 M90L mutant [10] and on AeSCP-2 F9W/W44F mutant [12] was “did not affect” in each case. The “Effect on tryptophan intrinsic fluorescence signal” value at wild type AeSCP-2 [11] is “significant decrease”.
On to `[3H]C1C([3H])[C@@]2(C)C(=CC[C@H]3[C@@H]4CC[C@H]([C@H](C)CCCC(C)C)[C@@]4(C)CC[C@@H]32)C[C@H]1O` (stereo partly shown) [[^3H]cholesterol, [1,2-^3H (N)]-cholesterol], for which the “Incorporation of [3H]cholesterol” value in the data set with Aag-2 cells (cells over-expressing AeSCP-2 mutants F32A, W44E, M90L, and F105A) was “did not increase”; in the data set with Aag-2 cells (cells over-expressing wild type AeSCP-2 vs. empty vector), “increased significantly”.
Turning to `[3H]C(CCCCCC)C([3H])CCCCCCCC(=O)O` (stereo not shown) [[^3H]palmitic acid, [9,10-^3H]-palmitic acid], the “Incorporation of [3H]palmitic acid” value in the data set with Aag-2 cells (cells transfected with either empty or AeSCP-2 wild type expression vectors) is recorded as “no increase”; with Aag-2 cells (over-expression of AeSCP-2 mutants), “did not affect”.
With `CC(C)CCC[C@@H](C)[C@H]1CC[C@H]2[C@@H]3CC=C4C[C@@H](O)CC[C@]4(C)[C@H]3CC[C@]12C` [cholesterol], the EC50 at AeSCP-2 F32W mutant [13] turned out to be 0.447 µM; on AeSCP-2 Y30A mutant [14], 0.282 µM; at AeSCP-2 W44A mutant, 0.072 µM; at AeSCP-2 F105W mutant [16] it was 0.474 µM; on wild type AeSCP-2 [17], 0.211 µM. The “Competition with NBD-cholesterol” value on AeSCP-2 [1] is recorded as “competed with the NBD-cholesterol for binding to AeSCP-2 in a dose-dependent fashion”. Also, the Kd at recombinant AeSCP-2 was 0.01 µM. In addition, in data set [15], the “flip-flop rate t1/2” value is 1 to 2 min. Further, the “Effect on tryptophan intrinsic fluorescence signal” value on wild type AeSCP-2 [11] is “does not produce a quenching”.
Take `CCCCCCCCCCCCCCCC(=O)O` [palmitic acid]: the EC50 on AeSCP-2 F32W mutant [13] turned out to be 0.398 µM; on AeSCP-2 W44E mutant [18], 0.075 µM; at AeSCP-2 Y30A mutant [14], 0.1 µM; on AeSCP-2 W44A mutant, 0.127 µM; on AeSCP-2 F105W mutant [16] it was 0.175 µM; at AeSCP-2 M90L mutant [19], 0.127 µM. The midpoint of the response at wild type AeSCP-2 [17], the EC50, lay at 0.348 µM. Further, the “Competition with NBD-cholesterol” value at AeSCP-2 [1] is “also competed with NBD-cholesterol for binding to AeSCP-2”.
For `CC[C@H](CC[C@@H](C)[C@H]1CC[C@H]2[C@@H]3CC=C4C[C@@H](O)CC[C@]4(C)[C@H]3CC[C@]12C)C(C)C` [β-sitosterol], the EC50 at AeSCP-2 F32W mutant [13] was 0.061 µM; on AeSCP-2 W44E mutant [18], 0.042 µM; at AeSCP-2 Y30A mutant [14], 0.096 µM; on AeSCP-2 W44A mutant, 0.112 µM; on AeSCP-2 F105W mutant [16] it was 0.083 µM; on AeSCP-2 M90L mutant [19] it was 0.046 µM. The molecule also displayed an EC50 at wild type AeSCP-2 [17] of 0.142 µM. Also, the “Competition with NBD-cholesterol” value at AeSCP-2 [1] is given as “also competed with NBD-cholesterol for binding to AeSCP-2”.
